Data published in ChEMBL document CHEMBL4622840, “Microbial transformation of glycyrrhetinic acid derivatives by Bacillus subtilis ATCC 6633 and Bacillus megaterium CGMCC 1.1741” (Bioorg Med Chem, 2020).
pIC50: −log10 of the molar value.

Experiments:
RAW264.7 = experiment: Antiinflammatory activity in mouse RAW264.7 cells assessed as inhibition of NO production preincubated for 1 hr followed by LPS stimulation measured after 24 hrs by Griess reagent based assay; assay type: functional, cell-based; conditions: for IC50: raw264.7; for pIC50: Mus musculus, RAW264.7, read-out: IC50
Procedure, shortened: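 RAW 264.7 macrophages kept at 37 °C under 5% CO2. Cells were exposed to compound for 1 h, then stimulated with LPS at 1.0 μg/mL. After 24 h, nitrite/NO in the medium was read with Griess reagent.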

[1] = Cytotoxicity against mouse RAW264.7 cells assessed as cell viability; assay type: cell-based; set-up: concentration or dose not given beside the values; conditions: read-out: Activity

| IC50 (RAW264.7) | pIC50 (RAW264.7) | SMILES | viability [1] [%] |
| --- | --- | --- | --- |
| Not Active |  | CC1(C)[C@@H](O)CC[C@]2(C)[C@H]3C(=O)C=C4[C@@H]5C[C@@](C)(C(=O)O)CC[C@]5(C)CC[C@@]4(C)[C@]3(C)CC[C@@H]12 [ENOXOLONE] | 4.04 |
| Not Active |  | CC1(C)[C@@H](O)CC[C@]2(C)[C@H]3[C@H](O)C=C4[C@@H]5C[C@@](C)(CO)CC[C@]5(C)C[C@H](O)[C@@]4(C)[C@]3(C)[C@@H](O)C[C@@H]12 | 112 |
| Not Active |  | CC1(C)[C@@H](O)CC[C@]2(C)C3[C@H](O)C=C4[C@@H]5C[C@@](C)(CO)CC[C@]5(C)CC[C@@]4(C=O)[C@]3(C)[C@@H](O)C[C@@H]12 (stereo not given in full) | 130 |
|  | 4.33 | CC1(C)[C@@H](O)CC[C@]2(C)[C@H]3C(=O)C=C4[C@@H]5C[C@@](C)(C=O)CC[C@]5(C)CC[C@@]4(C)[C@]3(C)CC[C@@H]12 | 89.6 |
| Not Active |  | CC1(C)[C@@H](O[C@@H]2O[C@H](CO)[C@@H](O)[C@H](O)[C@H]2O)CC[C@]2(C)[C@H]3C(=O)C=C4[C@@H]5C[C@@](C)(C=O)CC[C@]5(C)CC[C@@]4(C)[C@]3(C)CC[C@@H]12 | 7.33 |
|  | 4.16 | CC1(C)[C@@H](O)CC[C@]2(C)C3=CC=C4[C@@H]5C[C@@](C)(CO)CC[C@]5(C)C[C@H](O)[C@@]4(CO)[C@]3(C)[C@@H](O)C[C@@H]12 | 130 |
| Not Active |  | CC1(C)[C@@H](O)CC[C@]2(C)[C@H]3CC=C4[C@@H]5C[C@@](C)(C(=O)O)CC[C@]5(C)CC[C@@]4(CO)[C@]3(C)[C@@H](O)C[C@@H]12 | 114 |
|  | 7.15 | CC1(C)[C@@H](O)CC[C@]2(C)[C@H]3CC=C4[C@@H]5C[C@@](C)(CO)CC[C@]5(C)C[C@H](O)[C@@]4(CO)[C@]3(C)[C@@H](O)C[C@@H]12 | 107 |
| Not Active |  | CC1(C)[C@@H](O[C@@H]2O[C@H](CO)[C@@H](O)[C@H](O)[C@H]2O)CC[C@]2(C)[C@H]3C(=O)C=C4[C@@H]5C[C@@](C)(CO)CC[C@]5(C)CC[C@@]4(C)[C@]3(C)CC[C@@H]12 | 1.22 |
|  | 4.42 | CC1(C)C(=O)CC[C@]2(C)[C@H]3CC=C4[C@@H]5C[C@@](C)(CO)CC[C@]5(C)CC[C@@]4(C)[C@]3(C)CC[C@@H]12 | 110 |
| Not Active |  | CC1(C)[C@@H](O[C@@H]2O[C@H](CO)[C@@H](O)[C@H](O)[C@H]2O)CC[C@]2(C)[C@H]3C(=O)C=C4[C@@H]5C[C@@](C)(C(=O)O[C@@H]6O[C@H](CO)[C@@H](O)[C@H](O)[C@H]6O)CC[C@]5(C)CC[C@@]4(C)[C@]3(C)CC[C@@H]12 | 121 |
|  | 4.96 | CC1(C)CC[C@]2(C(=O)O[C@@H]3O[C@H](CO)[C@@H](O)[C@H](O)[C@H]3O)CC[C@]3(C)C(=CC(=O)[C@@H]4[C@@]5(C)CC[C@H](O)C(C)(C)[C@@H]5CC[C@]43C)[C@@H]2C1 | 82.7 |
|  | 6.19 | CC1(C)[C@@H](O)CC[C@]2(C)[C@H]3CC=C4[C@@H]5[C@H](O)[C@@](C)(CO)CC[C@]5(C)C[C@H](O)[C@@]4(C)[C@]3(C)[C@@H](O)C[C@@H]12 | 125 |
| Not Active |  | CC1(C)[C@@H](O)CC[C@]2(C)[C@H]3C(=O)C=C4[C@@H]5C[C@@](C)(C(=O)O[C@@H]6O[C@H](CO)[C@@H](O)[C@H](O)[C@H]6O)CC[C@]5(C)CC[C@@]4(C)[C@]3(C)CC[C@@H]12 | 94.8 |
| Not Active |  | CC1(C)[C@@H](O)CC[C@]2(C)[C@H]3CC=C4[C@@H]5C[C@@](C)(CO)CC[C@]5(C)C[C@H](O)[C@@]4(C)[C@]3(C)[C@@H](O)C[C@@H]12 | 120 |
| Not Active |  | CC1(C)CC[C@]2(C(=O)O)CC[C@]3(C)C(=CC(=O)[C@@H]4[C@@]5(C)CC[C@H](O)C(C)(C)[C@@H]5CC[C@]43C)[C@@H]2C1 | 111 |

| SMILES | IC50 (RAW264.7) | pIC50 (RAW264.7) | viability [1] [%] |
| --- | --- | --- | --- |
| CC1(C)[C@@H](O)CC[C@]2(C)[C@H]3CC=C4[C@@H]5C[C@@](C)(CO)CC[C@]5(C)CC[C@@]4(C)[C@]3(C)CC[C@@H]12 |  | 4.32 | 102 |
| CC1(C)[C@@H](O)CC[C@]2(C)[C@H]3C(=O)C=C4[C@@H]5C[C@@](C)(CO)CC[C@]5(C)CC[C@@]4(C)[C@]3(C)CC[C@@H]12 |  | 4.30 | 56.6 |
| O=c1c(O)c(-c2ccc(O)c(O)c2)oc2cc(O)cc(O)c12 [QUERCETIN] |  | 5.34 | 106 |
| CC1(C)[C@@H](O)CC[C@]2(C)[C@H]3CC=C4[C@@H]5C[C@@](C)(C(=O)O)CC[C@]5(C)CC[C@@]4(C)[C@]3(C)CC[C@@H]12 |  | 4.59 | 83.4 |
